Experimental findings from ChEMBL document CHEMBL1275416, “Chlamydia pneumoniae growth inhibition in cells by the steroid receptor antagonist RU486 (mifepristone)” (Antimicrob Agents Chemother, 2008) are described below.

Molecules are shown by their SMILES. Calls of active or inactive are those of the source. No cut-off for these calls is given here.

The subject of data set [1] is Chlamydia pneumoniae. The experiment in a line: Antimicrobial activity against Chlamydia pneumoniae infected in HEp-2 cells assessed as inhibition of bacterial replication at 2 uM after 24 hrs. The data set is classed as functional, organism-based. The method in brief:
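Time course: infected HEp-2 cells (MOI 10, centrifugation-assisted) were incubated with or without 2 µM RU486 for up to 72 h. At each time point, infective progeny in freeze-thaw lysates was titrated on fresh HEp-2 monolayers by IFU assay (72 h with cycloheximide 1 µg/ml, FITC anti-Chlamydia staining). Means ± SD, three experiments.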

Data set [2] concerns Chlamydia pneumoniae. In words: Antimicrobial activity against Chlamydia pneumoniae infected in HEp-2 cells at 20 uM. It counts as functional, organism-based.
For data set [3], the system named is Chlamydia pneumoniae. The experiment in a line: Antimicrobial activity against Chlamydia pneumoniae infected in HEp-2 cells. The data set is classed as functional, organism-based. A digest of the protocol: (§1)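 HEp-2 cells were infected with C. pneumoniae (MOI 10, centrifuged at 800 x g for 1 h at room temperature) and washed. They were seeded at 5 x 10^4 cells/well and cultured 72 h with RU486 (0.02 to 2 µM; ethanol vehicle control). Freeze-thaw lysates were serially diluted 10-fold onto HEp-2 monolayers, spun, grown 72 h at 37°C with cycloheximide 1 µg/ml, and FITC anti-Chlamydia stained for IFU counts. Means of three experiments.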

For data set [4], the system named is Chlamydia pneumoniae. In words: Antimicrobial activity against Chlamydia pneumoniae infected in HEp-2 cells assessed as a reduction in 16S rRNA transcript at 2 uM after 24 hrs by RT-PCR in presence of cycloheximide. The data set is classed as functional, organism-based. A digest of the protocol:
(§2)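 Infected HEp-2 cells (5 x 10^5 cells/well) were treated with RU486 2 µM with or without cycloheximide 1 µg/ml. Total RNA was extracted at harvest. C. pneumoniae 16S rRNA was quantified by real-time RT-PCR (50 cycles, melt-curve check), and copies per reaction were taken from a standard curve of diluted C. pneumoniae DNA. Means ± SD, three experiments.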

Data set [5] can be described thus: Cytotoxicity against human Hep2 cells at >2 uM. It counts as cell-based. Conditions: hep-2.
The subject of data set [6] is Chlamydia pneumoniae. The experiment in a line: Antimicrobial activity against Chlamydia pneumoniae infected in HEp-2 cells assessed as a reduction in 16S rRNA transcript at 2 uM after 72 hrs by RT-PCR in presence of cycloheximide. The data set is classed as functional, organism-based. The method in brief:
as §2

For data set [7], the system named is Chlamydia pneumoniae. In words: Antimicrobial activity against Chlamydia pneumoniae infected in HEp-2 cells assessed as a reduction in 16S rRNA transcript at 2 uM after 24 hrs by RT-PCR. The data set is classed as functional, organism-based. The method in brief: as §2
Data set [8] relates to Chlamydia pneumoniae. The experiment in a line: Antimicrobial activity against Chlamydia pneumoniae infected in HEp-2 cells at 2 uM after 72 hrs. The data set is classed as functional, organism-based. The method in brief: as §1
Data set [9] relates to Chlamydia pneumoniae. The experiment in a line: Antimicrobial activity against Chlamydia pneumoniae infected in HEp-2 cells assessed as a reduction in 16S rRNA transcript at 2 uM after 72 hrs by RT-PCR. The data set is classed as functional, organism-based. The method in brief: as §2
Data set [10] deals with Chlamydia pneumoniae. The experiment in a line: Antimicrobial activity against Chlamydia pneumoniae infected in HEp-2 cells assessed as growth inhibition at 2 uM pretreated for 1 hr before infection. It counts as functional, organism-based. The method in brief:
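Before infecting HEp-2 cells, the bacteria were pretreated with 2 µM RU486 for 1 h or left untreated. Cells were then cultured with or without RU486 2 µM or cycloheximide 1 µg/ml. Infective progeny in 72 h lysates was assessed by IFU assay. Means ± SD of three experiments.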

In data set [11] the test system is Chlamydia pneumoniae. The experiment in a line: Antimicrobial activity against Chlamydia pneumoniae infected in HEp-2 cells 0.02 to 2 uM after 72 hrs. It counts as functional, organism-based. A digest of the protocol: as §1
Data set [12] can be described thus: Cytotoxicity against human Hep2 cells at 20 uM. Conditions: hep-2, 20 µM. It counts as cell-based.
The subject of data set [13] is Chlamydia pneumoniae. The experiment in a line: Antimicrobial activity against Chlamydia pneumoniae infected in HEp-2 cells at 2 uM after 72 hrs in presence of cycloheximide. It counts as functional, organism-based. The method in brief: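 Infected HEp-2 cells were held 72 h with RU486 2 µM and/or cycloheximide 0.1 to 10 µg/ml, with untreated and ethanol controls. Infective progeny in cell lysates was counted by IFU assay on HEp-2 monolayers with FITC anti-Chlamydia antibody staining. Means ± SD of three experiments.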

Data set [14] is described as follows: Cmax in pregnant women at 800 mg, po. It counts as ADME, organism-based. On the set-up: dose 800 mg, route oral. Particulars: female, human, in vivo.

As a reminder, the Cmax is the maximum level reached in the sampled fluid or tissue. For the compound `CC#C[C@]1(O)CC[C@H]2[C@@H]3CCC4=CC(=O)CCC4=C3[C@@H](c3ccc(N(C)C)cc3)C[C@@]21C` [MIFEPRISTONE], the inhibition entry in [1] was “Active”. Besides, the result in [2], in data set [3], in data set [7], in [8], in data set [9] and in data set [13] was Active. For the same compound, the outcome in data set [4], in data set [6] and in data set [10] was inactive. For the same compound, the Activity entry in data set [5] was “Toxic”; in data set [11] it was “Dose-dependent effect”; in [12] it was “Toxic”. The compound also registered a Cmax in data set [14] of 2500 ng/mL.
